According to ChEMBL document CHEMBL2439985, “Multifunctional cyclic D,L-α-peptide architectures stimulate non-insulin dependent glucose uptake in skeletal muscle cells and protect them against oxidative stress” (J Med Chem, 2013):
Activity calls are given as the source filed them. The rule behind the calls is not given here.

How the values were obtained:
[1] = Antioxidant activity assessed as inhibition of H2O2-induced ROS production by DCFH assay; format: functional
Procedure, shortened: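 DCFH oxidation assay: H2O2 (0.5 mM) was incubated with DCFH with or without the test agent, and the DCF formed was read fluorometrically. Free His and Trolox served as controls.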

[2] = Antioxidant activity assessed as inhibition of H2O2-induced hydroxyl radical formation by EPR spectroscopic analysis in presence of Fe2+; format: functional
Procedure, shortened: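 Hydroxyl radicals came from a Fenton reaction: H2O2 (10 mM), FeSO4·7H2O (10 mM) and DMPO spin trap (40 mM), with peptide at 1−1000 μM. Samples were diluted in 15 mM phosphate buffer, pH 7.4, and read immediately by EPR. The spin-adduct signal was integrated.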

[3] = test system: L6; assay: Antiapoptotic activity in rat L6 cells assessed as suppression of 23.5 mM D-glucose-induced JNK-54 phosphorylation at 2 mM after 30 mins by Western blot analysis; format: functional, cell-based
[4] = test system: L6; assay: Antihyperglycemic activity in rat L6 cells assessed as increase in [3H]dGlc uptake at 2 mM after 30 mins by liquid scintillation counting analysis; format: functional, cell-based
Procedure, shortened: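 Differentiated L6 myotubes were preincubated 24 h in αMEM with 2% FCS and 5.5 or 23.5 mM D-glucose, then switched to FCS-free medium with 0.5% BSA 4 h before the assay. Peptide was given for 12 h or ALA for 30 min, vehicle 0.1% DMSO. After PBS rinses, cells took up 0.1 mM dGlc plus [3H]dGlc (1.3 μCi mL−1) for 5 min at room temperature. Cells were lysed in 0.1% SDS and counted by scintillation. Uptake is expressed as % of the DMSO basal rate.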

[5] = test system: L6; assay: Effect on total GLUT1 level in rat L6 cells at 2 mM after 30 mins by Western blotting analysis; format: functional, cell-based
[6] = test system: L6; assay: Effect on human myc epitope-tagged total GLUT4 level overexpressed in rat L6 cells at 2 mM after 30 mins by Western blotting analysis; format: functional, cell-based
Procedure, shortened: (§1)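 Whole-cell lysates of GLUT1myc- or GLUT4myc-overexpressing L6 myotubes were made after the same treatments as in the surface assay. Western blots were run for total transporter content.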

[7] = test system: L6; assay: Antihyperglycemic activity in rat L6 cells assessed as increase in [3H]dGlc uptake at 25 uM after 30 mins by liquid scintillation counting analysis; format: functional, cell-based
[8] = test system: L6; assay: Effect on human myc epitope-tagged total GLUT1 level overexpressed in rat L6 cells at 2 mM after 30 mins by Western blotting analysis; format: functional, cell-based; procedure, shortened: as §1
[9] = test system: L6; assay: Effect on total GLUT4 level in rat L6 cells at 2 mM after 30 mins by Western blotting analysis; format: functional, cell-based
[10] = target: T1, Solute carrier family 2, facilitated glucose transporter member 1 (Homo sapiens) (UniProt P11166); assay: Induction of human myc epitope-tagged GLUT1 translocation to plasma membrane overexpressed in rat L6 cells at 2 mM after 30 mins by immunocolorimetric analysis in presence of 23.5 mM D-glucose; format: cell-based
T1 sequence (whole entry): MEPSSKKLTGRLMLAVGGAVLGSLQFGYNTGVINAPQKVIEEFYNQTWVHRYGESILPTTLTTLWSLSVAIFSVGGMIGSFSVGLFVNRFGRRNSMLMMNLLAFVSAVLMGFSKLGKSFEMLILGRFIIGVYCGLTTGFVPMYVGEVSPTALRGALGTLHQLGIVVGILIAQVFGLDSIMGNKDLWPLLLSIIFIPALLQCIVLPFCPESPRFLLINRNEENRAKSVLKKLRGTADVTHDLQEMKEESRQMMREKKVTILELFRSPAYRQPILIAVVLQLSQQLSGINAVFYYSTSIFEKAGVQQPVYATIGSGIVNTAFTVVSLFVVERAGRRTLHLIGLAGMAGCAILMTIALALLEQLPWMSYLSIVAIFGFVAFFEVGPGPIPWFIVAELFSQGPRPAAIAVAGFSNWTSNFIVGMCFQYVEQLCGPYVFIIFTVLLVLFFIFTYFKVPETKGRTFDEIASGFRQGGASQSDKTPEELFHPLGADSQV
Procedure, shortened: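 L6 myotubes overexpressing GLUT1myc or GLUT4myc were held 9 h in serum-free αMEM with 0.5% BSA and 23.5 mM glucose. They received peptide (25 μM) or 0.1% DMSO over the last 8 h, and insulin (100 nM) or ALA (2 mM) over the last 30 min. Live cells were labelled with anti-c-Myc (1:200) and fixed in 3% formaldehyde. HRP anti-rabbit IgG (1:2000) and OPD were added, and absorbance was read at 492 nm.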

[11] = test system: L6; assay: Antiapoptotic activity in rat L6 cells assessed as suppression of 23.5 mM D-glucose-induced JNK-46 phosphorylation at 2 mM after 30 mins by Western blot analysis; format: functional, cell-based
[12] = test system: L6; assay: Antioxidant activity in rat L6 cells assessed as trolox equivalents of ABTS free radical scavenging activity at 2 mM after 2 hrs by ELISA reader analysis in presence of 23.5 mM D-glucose; format: functional, cell-based
Procedure, shortened: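 L6 myotubes in αMEM with 2% FCS and 5.5 or 23.5 mM glucose were treated with peptide (25 μM, 12 h) or ALA (2 mM, 2 h), vehicle 0.1% DMSO. Cells were lysed (Tris pH 7.5, NaCl, NP-40) through three freeze-thaw cycles and centrifuged. Lysates were assayed for metmyoglobin/H2O2-driven ABTS•+ formation. Results are Trolox equivalents per mg protein from a Trolox standard curve, with protein by Bradford.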

[13] = test system: L6; assay: Cytoprotective activity in rat L6 cells assessed as increase in glucose oxidase-reduced cell survival at 2 mM incubated for 30 mins prior to glucose oxidase challenge measured after 5 hrs by MTT assay in presence of 23.5 mM D-glucose; format: functional, cell-based
Procedure, shortened: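 L6 myotubes were kept 7 days in 23.5 mM glucose. They were pretreated with peptide (25 μM, 12 h) or ALA (2 mM, 30 min), vehicle 0.1% DMSO, at 37 °C. Glucose oxidase (50 mU mL−1) was then added for 5 h to generate H2O2. Viability was read by MTT.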

Row | EC50 [1] | EC50 [2] | Activity [10] | SMILES | Activity [3] | Activity [4] | Activity [5] | Activity [6] | Activity [7] | Activity [8] | Activity [9] | Activity [11] | Activity [12] | Activity [13]
1 | 6 µM | 100 µM | – | N[C@@H](Cc1c[nH]cn1)C(=O)O [HISTIDINE] | – | – | – | – | – | – | – | – | – | –
2 | – | – | Active | O=C(O)CCCCC1CCSS1 (centres undefined) | Active | Active | inactive | inactive | inactive | inactive | inactive | Active | Active | Active
3 | 0.35 µM | – | – | Cc1c(C)c2c(c(C)c1O)CCC(C)(C(=O)O)O2 (centres undefined) [TROLOX] | – | – | – | – | – | – | – | – | – | –
